Test results taken from ChEMBL document CHEMBL1141164, “Design and synthesis of a series of melamine-based nitroheterocycles with activity against Trypanosomatid parasites” (J Med Chem, 2005).
Values joined by “and” are separate entries in the source; they are usually repeats but may differ in a detail not shown here. Equal entries are not always repeated.

What was measured:
Leishmania donovani [1] = experiment: Inhibitory concentration in vitro against intracellular amastigotes of Leishmania donovani in mouse peritoneal macrophages incubated for 96 hr at 27 degree C
Mus musculus [2] = experiment: In vivo antitrypanosomal activity at a dose of 4*20 mg/kg, i.p., in mice infected with Trypanosoma brucei brucei STIB 795 strain; 0/4; type: functional
Trypanosoma cruzi [3] = experiment: In vitro inhibitory concentration against intracellular amastigotes of Trypanosoma cruzi in rat skeletal myoblasts incubated for 37 degree C for 4 days; type: functional, organism-based; conditions: 96 h
In short: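 L-6 myoblasts seeded at 2000 cells/well in RPMI 1640 with 10% FBS and 2 mM L-glutamine. After 24 h, 5000 T. cruzi Tulahuen C2C4 (LacZ) trypomastigotes added with serial drug dilution. Incubated 4 days at 37 °C in 5% CO2, then CPRG/Nonidet added.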

L6 = experiment: Concentration causing cytotoxicity to 50% of L-6 rat skeletal myoblasts; type: functional, cell-based
In short: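 L-6 rat skeletal myoblasts run in the same Alamar Blue assay as the trypanosome screen. Serial dilutions spanning 90 to 0.123 μg/mL, 72 h at 37 °C under 5% CO2, then Alamar Blue for a further 2–4 h. Fluorescence read at ex 536/em 588 nm and expressed as % of control to give IC50.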

Mus musculus [4] = experiment: In vivo antitrypanosomal activity at a dose of 4*20 mg/kg, i.p., in mice infected with Trypanosoma brucei brucei STIB 795 strain, measured as survival days (control 7 days); type: functional
[5] = tested on: Trypanosoma brucei rhodesiense; experiment: Inhibitory concentration in vitro against blood stream Trypanosoma brucei rhodesiense incubated for 72 hr at 37 degree C; type: functional, organism-based
In short: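 T. b. rhodesiense STIB900 trypomastigotes, a 1982 human isolate from Tanzania, grown in minimum essential medium with 2-mercaptoethanol and 15% heat-inactivated horse serum. Drug dilutions 90 to 0.123 μg/mL, 72 h at 37 °C, 5% CO2.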

[6] = tested on: Trypanosoma brucei brucei; experiment: In vitro inhibitory concentration against blood stream Trypanosoma brucei brucei AT1 wild type incubated for 72 h at 37 degree C; type: functional, organism-based
In short: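 Wild-type T. b. brucei trypomastigotes, tested alongside the P2 knockout (TbAT1-/-). Alamar Blue viability assay used to derive IC50 values.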

[7] = biological target: T1, Nucleoside transporter 2 (Trypanosoma brucei brucei) (UniProt Q9U763); experiment: In vitro inhibitory concentration against P2 aminopurine transporter of Trypanosoma brucei brucei 427 adenosine (0.5 uM) uptake in presence of 1 mM inosine
T1 sequence (whole entry): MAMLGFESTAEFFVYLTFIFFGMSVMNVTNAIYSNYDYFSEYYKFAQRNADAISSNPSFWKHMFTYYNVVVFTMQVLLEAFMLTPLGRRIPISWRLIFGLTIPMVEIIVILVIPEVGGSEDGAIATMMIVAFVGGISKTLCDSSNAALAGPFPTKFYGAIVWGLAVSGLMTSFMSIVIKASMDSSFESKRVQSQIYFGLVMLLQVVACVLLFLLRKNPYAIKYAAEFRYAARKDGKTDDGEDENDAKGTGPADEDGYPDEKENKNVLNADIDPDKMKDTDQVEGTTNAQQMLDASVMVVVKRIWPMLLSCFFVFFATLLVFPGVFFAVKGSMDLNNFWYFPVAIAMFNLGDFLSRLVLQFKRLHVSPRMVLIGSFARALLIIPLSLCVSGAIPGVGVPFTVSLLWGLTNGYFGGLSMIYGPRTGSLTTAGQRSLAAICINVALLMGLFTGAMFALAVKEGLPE
In short: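 Blood-purified T. b. brucei 427 held on ice in Carter's buffered saline. Uptake of radiolabeled adenosine fixed at 0.5 μM via P2, measured with 1 mM inosine present to block P1, by centrifugation through oil over a range of inhibitor concentrations. IC50 obtained by plotting inhibition against inhibitor concentration.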

[8] = tested on: Trypanosoma brucei brucei; experiment: In vitro inhibitory concentration against blood stream Trypanosoma brucei brucei AT1 knockout mutant with a non functional P2 transporter incubated for 72 h at 37 degree C; type: organism-based
In short: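 Bloodstream T. b. brucei trypomastigotes, wild type or P2 transporter knockout (TbAT1-/-), were tested side by side. Viability was read by Alamar Blue fluorescence and IC50 values were determined.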

Mus musculus [9] = experiment: In vivo antitrypanosomal activity at a dose of 4*20 mg/kg, i.p., in mice infected with Trypanosoma brucei brucei STIB 795 strain; 4/4; type: functional
Trypanosoma brucei [10] = experiment: Inhibitory concentration against wild-type (427) Trypanosoma brucei; type: functional, organism-based
Mus musculus [11] = experiment: In vivo antitrypanosomal activity at a dose of 4*20 mg/kg, i.p., in mice infected with Trypanosoma brucei rhodesiense STIB 900 strain, measured as survival days (control 6.5 days); type: functional
Trypanosoma cruzi [12] = experiment: In vivo activity at a dose of 25 mg/kg, i.p., for 5 doses in rodent model with Trypanosoma cruzi, measured as survival days (control 13 days); conditions: route intraperitoneal
Mus musculus [13] = experiment: In vivo antitrypanosomal activity at a dose of 4*20 mg/kg, i.p., in mice infected with Trypanosoma brucei rhodesiense STIB 900 strain; 1/4; type: functional
Trypanosoma brucei [14] = experiment: Inhibitory concentration against RAD51-/- mutant Trypanosoma brucei
Mus musculus [15] = experiment: In vivo antitrypanosomal activity at a dose of 4*8 mg/kg, i.p., in mice infected with Trypanosoma brucei rhodesiense STIB 900 strain, measured as survival days (control 7 days); ND is not determined; type: functional
Mus musculus [16] = experiment: In vivo antitrypanosomal activity at a dose of 4*1 mg/kg, i.p., in mice infected with Trypanosoma brucei brucei STIB 795 strain; 2/4; type: functional
Mus musculus [17] = experiment: In vivo antitrypanosomal activity at a dose of 4*1 mg/kg, i.p., in mice infected with Trypanosoma brucei rhodesiense STIB 900 strain, measured as cured/infected; 0/4; type: functional
Mus musculus [18] = experiment: In vivo antitrypanosomal activity at a dose of 4*1 mg/kg, i.p., in mice infected with Trypanosoma brucei rhodesiense STIB 900 strain, measured as survival days (control 7 days); ND is not determined; type: functional
Mus musculus [19] = experiment: In vivo antitrypanosomal activity at a dose of 4*8 mg/kg, i.p., in mice infected with Trypanosoma brucei rhodesiense STIB 900 strain, measured as cured/infected; 4/4; type: functional
Mus musculus [20] = experiment: In vivo antitrypanosomal activity at a dose of 4*1 mg/kg, i.p., in mice infected with Trypanosoma brucei brucei STIB 795 strain, measured as survival days (control 7 days); type: functional
Trypanosoma cruzi [21] = experiment: In vivo percent inhibition of compound at a dose of 45 mg/kg, p.o., for 5 doses in rodent model with Trypanosoma cruzi [ND = not determined]; conditions: po
Trypanosoma cruzi [22] = experiment: In vivo activity at a dose of 45 mg/kg, p.o., for 5 doses in rodent model with Trypanosoma cruzi, measured as survival days (control 13 days); conditions: route oral
Leishmania donovani [23] = experiment: Inhibitory concentration in vitro against intracellular amastigotes of Leishmania donovani in mouse peritoneal macrophages incubated for 96 hr at […]; tox is toxic to macrophages
Mus musculus [24] = experiment: In vivo antitrypanosomal activity at a dose of 4*5 mg/kg, i.p., in mice infected with Trypanosoma brucei brucei STIB 795 strain, measured as survival days (control 7 days); type: functional
Mus musculus [25] = experiment: In vivo antitrypanosomal activity at a dose of 4*20 mg/kg, i.p., in mice infected with Trypanosoma brucei rhodesiense STIB 900 strain, measured as cured/infected; 0/4; type: functional
Mus musculus [26] = experiment: In vivo antitrypanosomal activity at a dose of 4*5 mg/kg, i.p., in mice infected with Trypanosoma brucei brucei STIB 795 strain; 4/4; type: functional
Mus musculus [27] = experiment: In vivo antitrypanosomal activity at a dose of 4*20 mg/kg, i.p., in mice infected with Trypanosoma brucei rhodesiense STIB 900 strain, measured as survival days (control 7 days); ND is not determined; type: functional
Mus musculus [28] = experiment: In vivo antitrypanosomal activity at a dose of 4*20 mg/kg, i.p., in mice infected with Trypanosoma brucei rhodesiense STIB 900 strain, measured as survival days (control 7 days); type: functional
Trypanosoma cruzi [29] = experiment: In vivo activity at a dose of 15 mg/kg, i.p., for 5 doses in rodent model with Trypanosoma cruzi, measured as survival days (control 13 days); conditions: route intraperitoneal
Mus musculus [30] = experiment: In vivo antitrypanosomal activity at a dose of 4*20 mg/kg, i.p., in mice infected with Trypanosoma brucei rhodesiense STIB 900 strain; 0/4; type: functional

Row | Compound | IC50 (Trypanosoma cruzi [3]) [nM] | IC50 (L6) [µM] | IC50 [5] [nM] | IC50 [6] [µM] | IC50 [7] [µM] | IC50 [8] [nM] | IC50 (Leishmania donovani [23]) | further results
1 | CNc1nc(NC)nc(N/N=C/c2ccc([N+](=O)[O-])o2)n1 | 240 | 44.1 | 10 |  |  |  |  | IC50 (Leishmania donovani [1]): 3.14 µM; Cured/Infected (Mus musculus [2]): 0; Survival (Mus musculus [4]): 5.25 days
2 | NNc1nc(N)nc(N)n1 |  |  |  | > 200 | 11.9 | > 200000 |  | 
3 | Nc1nc(N)nc(N/N=C/c2ccc([N+](=O)[O-])o2)n1 | 2100 | 183 | 25 | 0.23 | 22.9 | 380 |  | IC50 (Leishmania donovani [1]): > 12.5 µM; Cured/Infected (Mus musculus [9]): 4; IC50 (Trypanosoma brucei [10]): 0.08 µM; IC50 (Trypanosoma brucei [10]; Trypanosoma brucei): 0.08 µM; Survival (Mus musculus [4]): >60 days; Survival (Mus musculus [11]): 35.25 days; Survival (Trypanosoma cruzi [12]): 13 days; Cured/Infected (Mus musculus [13]): 1; IC50 (Trypanosoma brucei [14]): 0.1 µM
4 | Nc1nc(N)nc(Nc2ccc([As]3SCC(CO)S3)cc2)n1 (stereo not given) [MELARSOPROL] | 6 |  | 6 | 0.053 | 1.2 | 120 |  | Survival (Mus musculus [15]): >60 days; Cured/Infected (Mus musculus [16]): 2; IC50 (Leishmania donovani [1]): 7.8 µM; Cured/Infected (Mus musculus [17]): 0; Survival (Mus musculus [18]): 21.25 days; Cured/Infected (Mus musculus [19]): 4; Survival (Mus musculus [20]): >60 days
5 | O=C(Cn1ccnc1[N+](=O)[O-])NCc1ccccc1 [BENZNIDAZOLE] |  |  |  |  |  |  |  | inhibition in vivo at 45 mg/kg (Trypanosoma cruzi [21]): 100%; Survival (Trypanosoma cruzi [22]): >30 days; IC50 (Trypanosoma brucei [10]; Trypanosoma brucei): 116 µM; IC50 (Trypanosoma brucei [14]): 114 µM
6 | Nc1nc(N)nc(N/N=C/c2ccco2)n1 | > 400000 | > 400 | 12900 | 16.5 | 15.9 | 29300 | Toxic | 
7 | N=C(N)c1ccc(OCCCCCOc2ccc(C(=N)N)cc2)cc1 [PENTAMIDINE] |  |  |  |  |  |  |  | Survival (Mus musculus [24]): >60 days; Cured/Infected (Mus musculus [25]): 0; Cured/Infected (Mus musculus [26]): 4; Survival (Mus musculus [27]): 42.75 days
8 | CC1CS(=O)(=O)CCN1/N=C/c1ccc([N+](=O)[O-])o1 (stereo not given) [NIFURTIMOX] | 1500 | 68 | 1500 | 5.6 |  |  |  | IC50 (Leishmania donovani [1]): 68 µM; IC50 (Trypanosoma brucei [10]): 4.1 µM and 11.4 µM; IC50 (Trypanosoma brucei [14]): 4.3 µM
9 | CN(C)c1nc(N/N=C/c2ccc([N+](=O)[O-])o2)nc(N(C)C)n1 | 380 | 18.7 | 3 | 0.2 | 129 | 300 | Toxic | Survival (Mus musculus [28]): 7.25 days; Survival (Trypanosoma cruzi [29]): 12.8 days; Cured/Infected (Mus musculus [30]): 0
10 | O=[N+]([O-])c1ccc(/C=N/O)o1 [NIFUROXIME] |  | 40 | 680 | 1.18 | 300 | 1260 | Toxic | 
11 | N#Cc1ccc(/C=N/Nc2nc(N)nc(N)n2)o1 | 122000 |  | 46300 |  |  |  |  | 
12 | Nc1nc(N)nc(N/N=C/c2ccc([N+](=O)[O-])cc2)n1 | 91500 |  | 29900 | > 75 |  |  |  | 
13 | Nc1nc(N)nc(N/N=C/c2ccc([N+](=O)[O-])s2)n1 | 2600 | 11.8 | 240 | 0.85 | 1.9 | 1520 | Toxic | 
14 | Nc1nc(N)nc(N/N=C/c2cccc([N+](=O)[O-])c2)n1 | 328000 |  | 52900 | > 75 |  |  |  | 
15 | Nc1nc(N)nc(N/N=C/c2cccs2)n1 | 85800 | 78.2 | 10200 | 89 | 4.9 | 170000 | Toxic | 
16 | Nc1nc(N)nc(N/N=C/c2ccccc2[N+](=O)[O-])n1 | 328000 |  | 36500 | > 75 |  |  |  | 
17 | N/N=C/c1ccc([N+](=O)[O-])o1 |  | 20 | 2300 | 23.5 | 404 | 13500 | Toxic | 
